Bioassay records deposited in PubChem by Broad Institute.
Compounds with a hit are over-represented: about 0.92% of the library has one in this group of screens.
FN deposition inh = fibronectin deposition inhibition; AH1F fibroblasts, Alexa488-fibronectin deposition fluorescence, overnight; inhibition, % at 12.6 µM; 350,000 compounds, 0.086% hits; AID 743247;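 active = mean inhibition across replicates of 30% or more, regardless of how many single replicates reach that level; inconclusive = mean under 30% yet at least half of replicates reach 30%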;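 note: positive control wells lacked labelled fibronectin entirely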
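Schedule: 1 h cell adhesion before compound, then overnight fibronectin incubation; test system: AH1F fibroblast monolayer depositing Alexa488-labelled fibronectin into matrix; quantity: 10000 AH1F cells per well; probe or stimulus: fluorescent fibronectin at 24 nM final; signal: fluorescence, ex 485 nm, em 525 nm; evaluation: percent inhibition as loss of matrix-bound fibronectin fluorescence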
RAD54 inh = blocks human RAD54 Holliday junction branch migration. Q92698. 360,000 compounds, 0.14% hits. FAM/BHQ fluorescence. inhibition, % at 10.4 µM;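 active = mean normalized replicate activity at least 40 and at least half of replicates scoring 40 or more; inconclusive = only one of the two criteria met; inactive = mean below 40 and under half of replicates reaching 40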;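 note: 0% = median of neutral control wells and 100% = median of positive control wells; inhibitors cause a drop in the FAM fluorescence signal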
N-glyco inh = N-linked glycosylation inhibition; 360,000 compounds, 0.23% hits; D54 ERlucT glycosylation luciferase reporter, 24 h; percent of 100 nM tunicamycin response; reporter increase, % at 12.5 µM;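 active = mean luciferase reporter signal, scaled so untreated is 0 and the glycosylation-blocking control 100, at or above a set limit in every replicate; inconclusive = mean reaches the limit but not every replicate does; inactive = mean below the limit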;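 note: luciferase carries N-glycosylation sites so blocking glycosylation raises the light; 0% = median of neutral control wells and 100% = median of 100 nM tunicamycin wells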
RAD52 inh = inhibitors of human RAD52 DNA annealing. P43351. recombinant RAD52 DNA annealing, FRET fluorescence. inhibition, % at 18.7 µM. 360,000 compounds, 0.46% hits. AID 651710;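 active = every replicate showing at least 50% inhibition; inconclusive = mean inhibition at least 50% but not in every replicate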
AF4-AF9 inh = inhibitors of human MLL-AF4/AF9 interaction; P42568; AlphaScreen, biotin-AF4 peptide binding to FLAG-AF9; inhibition, % at 10 µM; 350,000 compounds, 0.47% hits;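 active = every replicate reaching a set inhibition limit, whatever the replicate mean, cut at about 25% in these data; inconclusive = mean inhibition reaches that limit but some replicates miss it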;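 note: 0% = plate neutral control median and 100% = total signal loss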
Target sequence (P42568 whole entry, looked up): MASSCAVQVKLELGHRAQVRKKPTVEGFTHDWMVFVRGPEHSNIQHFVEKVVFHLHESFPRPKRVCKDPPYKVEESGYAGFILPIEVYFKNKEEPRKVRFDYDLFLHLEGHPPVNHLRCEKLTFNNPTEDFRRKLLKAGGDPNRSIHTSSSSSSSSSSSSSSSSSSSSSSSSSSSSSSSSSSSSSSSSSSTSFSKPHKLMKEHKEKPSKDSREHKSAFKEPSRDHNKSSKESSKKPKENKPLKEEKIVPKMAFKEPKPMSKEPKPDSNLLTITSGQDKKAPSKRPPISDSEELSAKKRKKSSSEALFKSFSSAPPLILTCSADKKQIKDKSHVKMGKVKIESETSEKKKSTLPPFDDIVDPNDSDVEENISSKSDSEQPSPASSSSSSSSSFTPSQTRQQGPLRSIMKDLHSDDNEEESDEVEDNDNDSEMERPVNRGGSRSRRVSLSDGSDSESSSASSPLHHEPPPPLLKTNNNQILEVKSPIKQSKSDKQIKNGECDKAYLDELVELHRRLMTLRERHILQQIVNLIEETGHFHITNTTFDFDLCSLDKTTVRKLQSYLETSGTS
AlphaScreen intf = AlphaScreen signal interference counter-screen hit; signal luminescence; 530 compounds, 45% hits; AC50, µM (doses to about 12 µM), inactives show at the highest dose activity change, negative = inhibition; shares compounds with AF4-AF9 inh; cut-off not given, nearly all actives have AC50 up to about 14 µM
* = called active by the depositor; i = inactive; ? = inconclusive; nt = no result given; ! = a repeat was not active.

SMILES	FN deposition inh	RAD54 inh	N-glyco inh	RAD52 inh	AF4-AF9 inh	AlphaScreen intf
COc1ccc(N2CCN(c3cc(C)nc4ccc(OC)cc34)CC2)cc1	7	20	1	-2	34*	-38%
Cn1c(N)c(C(=O)Nc2cccc(Cl)c2)c(=O)n(C)c1=O	-4	7	4	-16	2	nt
CCN1CCCc2cc(CN(CCN3CCOCC3)C(=S)Nc3cccc(C)c3)ccc21	4	3	-10	-11	37*	-22%
Nc1ccccc1Nc1cc(-c2ccccc2)nn1-c1cccc(Cl)c1	-1	nt	-2	-9	31*	-24%
O=C(N/N=C/c1ccc(OC(F)F)cc1)c1ccc(Br)cc1	nt	-1	-2	nt	nt	nt
COc1cc(/C=N/N=C(N)N)ccc1OCc1ccc(Cl)cc1	4	9	-19	6	27*	-26%
CC(=O)c1cccc(NC(=O)C2=CC(c3cccs3)=NS(=O)(=O)N2C)c1	-3	8	1	-7	3	nt
C#CCOCCOCCOCCNc1nc(N2CCN(C(=O)[C@H](CCCCN)n3cc(C(N)[C@H](C)CC)nn3)CC2)nc(N2CCN(C(=O)[C@H](CCC(=O)O)n3cc(C(N)[C@H](C)CC)nn3)CC2)n1 (some centres undefined)	nt	-39	2	nt	nt	nt
O=C(C[C@H]1CC[C@H](NC(=O)Cc2ccccn2)[C@@H](CO)O1)NCCc1ccccc1	nt	3	nt	20	-1	nt
O=C(Cc1cccnc1)N1CC(=O)N2[C@H](CO)[C@@H](c3ccc(C4=CCCC4)cc3)[C@@H]2C1	7	nt	nt	7	-2	nt
CC[n+]1c(/C=C/c2ccc(N(C)C)cc2)ccc2ccccc21	nt	nt	5	20	50*	5.8µM*
O=C(C[C@@H]1CC[C@@H](NS(=O)(=O)c2ccc(F)cc2)[C@H](CO)O1)NCCN1CCCCC1	nt	3	nt	3	nt	nt
O=C(NN1C(=O)/C(=C/c2ccc(O)c(O)c2)SC1=S)c1ccccc1	21	-18	-2	i	?	-24%
CCN(CC)c1ccc(/C=C/c2ccc3ccc(OC)cc3[n+]2CC)cc1	-20	-3	6	-34	59*	5.2µM*
CN(C)c1ccc(CNCCC(Cc2ccccc2)c2ccco2)cc1 (centres undefined)	-6	7	1	-16	49*	10µM*
Cc1ccc(NC(=S)N/N=C/c2ccc([N+](=O)[O-])s2)cc1	-6	-3	-16	1	?	-18%
CCN(CC)CCC(c1ccc(N(C)C)cc1)c1c(OC)cc(OC)c2c(-c3ccccc3)cc(=O)oc12 (centres undefined)	3	14	-8	38	51*	4.8µM*
O=C(NC1CCCCC1)C(c1cccnc1)N(C(=O)CCl)c1cccc(Cl)c1 (centres undefined)	0	10	16	46	39*	-21%
CN(C)c1ccnc2c[cH-]cc12.[Fe].c1ccc(-[c-]2[c-](-c3ccccc3)[c-](-c3ccccc3)[c-](-c3ccccc3)[c-]2-c2ccccc2)cc1 (centres undefined)	6	0	-2	-20	29*!	-13%
COc1ccc(C(CCNCc2ccc(N(C)C)cc2)C(C)C)cc1 (centres undefined)	10	nt	-5	7	41*	11µM*
COc1cc(OC)c2c(-c3ccccc3)cc(=O)oc2c1C(CCN1CCCC(C)C1)c1ccc(N(C)C)cc1 (centres undefined)	10	18	-10	32	67*	3µM*
COC1=C(Nc2ccccc2OC)C(=O)c2ccccc2C1=O	8	-3	6	-9	50*	7.9µM*
CCN(CC)c1ccc(/C=C2/C(=O)ON=C2C)cc1	1	nt	6	-84	15	nt
COCCNC(=S)Nc1ccc2nc(N3CCCC3)cc(C)c2c1	nt	38	1	nt	nt	nt
c1ccc(N=Nc2ccc3cccccc2-3)cc1	-15	-3	26*	-15	77*	1µM*
SMILES	FN deposition inh	RAD54 inh	N-glyco inh	RAD52 inh	AF4-AF9 inh	AlphaScreen intf
COc1cc(OC)c2c(-c3ccccc3)cc(=O)oc2c1C(CCN1CCCC1)c1ccc2c(c1)OCO2 (centres undefined)	-1	-8	-4	-42	29*	-27%
CC(C)CC#Cc1cnc2c(c1)C(=O)N([C@H](C)CO)C[C@@H](C)[C@H](CN(C)C(=O)Cc1ccncc1)O2	nt	-12	nt	-4	-1	nt
C#CCOCCOCCOCCNc1nc(N2CCN(C(=O)[C@H](CCCCN)n3cc(CCCC)nn3)CC2)nc(N2CCN(C(=O)[C@H](CCCCN)n3cc(CCCC)nn3)CC2)n1	-15	10	-1	-39	26*	-12%
CCOc1ccc(NCc2cccn2-c2nnc(N3CCC(C(=O)NCCCN4C(C)CCCC4C)CC3)s2)cc1 (centres undefined)	25	16	1	64*	51*	11µM*
N#Cc1cccc(-c2ccc(C3[C@H]4CNC[C@@H]3N4S(=O)(=O)c3ccc(F)cc3)cc2)c1 (some centres undefined)	-11	nt	nt	28	-2	nt
Cc1nn(-c2ccccc2)c(Cl)c1/C=C1\C(=O)N(C)C(=S)N1C	-7	nt	0	-30	40*	-24%
CCCCC(=O)Nc1cc(N(C)C)nc2ccccc12	nt	4	1	nt	nt	nt
O=C(Cc1cccnc1)N1CC(=O)N2[C@H](C1)[C@H](c1ccc(C3=CCCC3)cc1)[C@@H]2CO	6	nt	nt	10	37*	-19%
Fc1ccc([C@@H]2CCNC[C@H]2COc2ccc3c(c2)OCO3)cc1	0	24	4	14	34*	-28%
Cc1ccc(-c2ccc([C@H]3[C@H]4CN(S(=O)(=O)c5cccc(C)c5)CCCCN4[C@H]3CO)cc2)cc1	nt	5	nt	26	-9	nt
O=C(COc1ccc2c3c(c(=O)oc2c1)CCC3)NCCCN1CCOCC1	0	2	2	-9	-1	nt
CNC(=O)C[C@@H]1CC[C@H]2[C@@H](COc3ccc(NC(=O)Nc4cccc(C)c4)cc3C(=O)N2C)O1	-11	-2	nt	12	4	nt
COc1ccc(CN(C)C[C@H]2OCCCC[C@H](C)Oc3ccc(NC(=O)c4ccncc4)cc3C(=O)N([C@@H](C)CO)C[C@@H]2C)cc1	-1	-6	nt	3	1	nt
CC(=O)c1ccc(N(C)C)c2c(N(C)C)cccc12	4	4	3	nt	nt	nt
CO[C@@H]1CN(C)C(=O)c2ccc(NC(=O)C3CCCC3)cc2OC[C@@H](C)N(C(C)=O)C[C@@H]1C	2	nt	nt	8	-2	nt
N#C[C@@H]1[C@@H](c2ccccc2-c2ccccc2F)[C@H](CO)N1C(=O)C1CCC1	-1	nt	nt	-18	-4	nt
Cc1c(N=C2C=CC(=O)c3ccccc32)c(=O)n(-c2ccccc2)n1C	3	nt	4	12	35*	-44%
NC(N)=NCCCS(=O)(=O)Nc1ccc(Nc2c3ccccc3nc3cc([N+](=O)[O-])ccc23)cc1	0	nt	0	5	78*	5.6µM*
